Measured values as given in ChEMBL document CHEMBL3351297, “In Vitro Antibacterial Activity of Prenylated Guanidine Alkaloids from Pterogyne nitens and Synthetic Analogues” (2014).
Converted amounts (≈) assume the structure as drawn.

Assays:
Staphylococcus aureus [1] = assay: Antimicrobial activity against multi-drug-resistant Staphylococcus aureus SA-1199B expressing NorA efflux pump assessed as absence of growth after 18 hrs by MTT assay; assay type: functional
Summary of the method: (§1)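 Strains were pre-grown on nutrient agar for 24 h at 37 °C. Inoculum was 1 × 10^6 cfu/mL in normal saline, set against a 0.5 McFarland standard. Compounds were dissolved in DMSO and serially diluted in cation-adjusted Mueller-Hinton broth (20 mg/L Ca2+, 10 mg/L Mg2+) over 512 to 0.5 mg/L. Plates ran 18 h at 37 °C. MTT was added for 20 min; blue meant growth. MIC is the lowest concentration without growth.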

Staphylococcus aureus [2] = assay: Antimicrobial activity against methicillin-resistant Staphylococcus aureus XU212 assessed as absence of growth after 18 hrs by MTT assay; assay type: functional; details: XU212, 18 h; summary of the method: as §1
Staphylococcus aureus [3] = assay: Antimicrobial activity against Staphylococcus aureus ATCC25943 assessed as absence of growth after 18 hrs by MTT assay; assay type: functional; details: ATCC25943, 18 h; summary of the method: as §1
Staphylococcus aureus [4] = assay: Antimicrobial activity against methicillin-resistant Staphylococcus aureus EMRSA-15 assessed as absence of growth after 18 hrs by MTT assay; assay type: functional; details: EMRSA-15, 18 h; summary of the method: as §1
Staphylococcus aureus [5] = assay: Antimicrobial activity against methicillin-resistant Staphylococcus aureus EMRSA-16 assessed as absence of growth after 18 hrs by MTT assay; assay type: functional; details: EMRSA-16, 18 h; summary of the method: as §1
Staphylococcus aureus [6] = assay: Antimicrobial activity against macrolide-resistant Staphylococcus aureus RN4220 assessed as absence of growth after 18 hrs by MTT assay; details: RN4220, 18 h
Staphylococcus aureus [7] = assay: Bactericidal activity against multi-drug-resistant Staphylococcus aureus SA-1199B expressing NorA efflux pump incubated for 24 hrs followed by transfer to Petri dishes and measured after 24 hrs; details: read-out: MBC99.9

Compound	MIC (Staphylococcus aureus [1])	MIC (Staphylococcus aureus [2])	MIC (Staphylococcus aureus [3])	MIC (Staphylococcus aureus [4])	MIC (Staphylococcus aureus [5])	MIC (Staphylococcus aureus [6])	MBC (Staphylococcus aureus [7])
CC(C)=CCC/C(C)=C/C=N/C(N)N	32 mg/L (≈ 164 µM)	8 mg/L (≈ 41 µM)	16 mg/L (≈ 81.9 µM)	16 mg/L (≈ 81.9 µM)	8 mg/L (≈ 41 µM)	16 mg/L (≈ 81.9 µM)	
CC(C)=CCC/C(C)=C/CNC(=N)NC/C=C(\C)CCC=C(C)C [NITENSIDINE A]	32 mg/L (≈ 96.5 µM)	8 mg/L (≈ 24.1 µM)	16 mg/L (≈ 48.3 µM)	16 mg/L (≈ 48.3 µM)	8 mg/L (≈ 24.1 µM)	16 mg/L (≈ 48.3 µM)	
CC(C)=CCC/C(C)=C/CNC(=O)NC/C=C(\C)CCC=C(C)C	> 512 mg/L	> 512 mg/L	> 512 mg/L	> 512 mg/L	> 512 mg/L	> 512 mg/L	
CC(C)=CCC/C(C)=C/CNC(=S)NC/C=C(\C)CCC=C(C)C	128 mg/L (≈ 367 µM)	128 mg/L (≈ 367 µM)	128 mg/L (≈ 367 µM)	> 512 mg/L	32 mg/L (≈ 91.8 µM)	128 mg/L (≈ 367 µM)	
CC(C)=C/C=C/C1(C)CCN=C(N)N1 (configuration not stated) [NITENSIDINE E]	32 mg/L (≈ 166 µM)	8 mg/L (≈ 41.4 µM)	16 mg/L (≈ 82.8 µM)	32 mg/L (≈ 166 µM)	8 mg/L (≈ 41.4 µM)	16 mg/L (≈ 82.8 µM)	
CC(C)=CCN=C(N)N [GALEGINE]	4 mg/L (≈ 31.4 µM)	4 mg/L (≈ 31.4 µM)	4 mg/L (≈ 31.4 µM)	4 mg/L (≈ 31.4 µM)	4 mg/L (≈ 31.4 µM)	4 mg/L (≈ 31.4 µM)	4 mg/L (≈ 31.4 µM)
CC(C)=CCC/C(C)=C/CN(C)C(=N)N(C)C/C=C(\C)CCC=C(C)C [NITENSIDINE C]	32 mg/L (≈ 89 µM)	8 mg/L (≈ 22.2 µM)	16 mg/L (≈ 44.5 µM)	32 mg/L (≈ 89 µM)	8 mg/L (≈ 22.2 µM)	16 mg/L (≈ 44.5 µM)	
CC(C)=CCNC(=N)NCC=C(C)C [PTEROGYNIDINE]	4 mg/L (≈ 20.5 µM)	4 mg/L (≈ 20.5 µM)	4 mg/L (≈ 20.5 µM)	4 mg/L (≈ 20.5 µM)	4 mg/L (≈ 20.5 µM)	4 mg/L (≈ 20.5 µM)	4 mg/L (≈ 20.5 µM)
CCn1cc(C(=O)O)c(=O)c2cc(F)c(N3CCNCC3)cc21 [NORFLOXACIN]	32 mg/L (≈ 100 µM)	8 mg/L (≈ 25.1 µM)	0.5 mg/L (≈ 1.57 µM)	0.5 mg/L (≈ 1.57 µM)	128 mg/L (≈ 401 µM)	0.5 mg/L (≈ 1.57 µM)	
CC(C)=CCN=C(NCC=C(C)C)NCC=C(C)C	> 512 mg/L	> 512 mg/L	> 512 mg/L	> 512 mg/L	> 512 mg/L	> 512 mg/L	
